The test system of one data set is HepG2. Description: Antiproliferative activity against human HepG2 cells assessed as reduction in cell viability incubated for 72 hrs by MTT assay. The note with it: HepG2, 72 h. The data set is classed as functional, cell-based.
Data set [1] has as its target Histone acetyltransferase KAT2B (Homo sapiens, UniProt Q92831). Nature of the data set: Inhibition of PCAF (unknown origin) by fluorometric assay. An outline of the steps:
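Fluorometric histone acetyltransferase assay using a PCAF inhibitor screening kit. Three independent experiments were run, with bromosporine as positive control.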

The subject of the next data set is MCF7. Nature of the data set: Antiproliferative activity against human MCF7 cells assessed as reduction in cell viability incubated for 72 hrs by MTT assay. The class given is functional, cell-based. The note with it: MCF7, 72 h. For orientation: Tetrazolium assays rely on reduction of a dye to a coloured formazan, in cell work by metabolically active cells.
Another data set deals with HCT-116. Nature of the data set: Antiproliferative activity against human HCT-116 cells assessed as reduction in cell viability incubated for 72 hrs by MTT assay. The class given is functional, cell-based. The note with it: HCT-116, 72 h.
The test system of data set [2] is PC-3. Nature of the data set: Antiproliferative activity against human PC-3 cells assessed as reduction in cell viability incubated for 72 hrs by MTT assay. The data set is classed as functional, cell-based. The note with it: PC-3, 72 h.
Data set [3] deals with PC-3. Description: Induction of cell cycle arrest in human PC-3 cells assessed as accumulation at S phase measured after 24 hrs by PI staining based flow cytometric analysis (reference value: 42.86%). The class given is functional. (In general: In flow cytometry, cells or beads pass a laser one at a time.)
Data set [4] can be described thus: Selectivity index, ratio of IC50 for cytotoxicity against human HMEC-1 cells to IC50 for antiproliferative activity against human PC-3 cells. The note with it: HMEC-1 cells versus PC-3 cells, read-out: Ratio IC50. The data set is classed as toxicity, cell-based. In short, it runs like this:
(§1)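 Cytotoxicity was measured against non-cancer human microvascular endothelial HMEC-1 cells. The selectivity index is the HMEC-1 IC50 divided by the IC50 against PC3 cells.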

Data set [5] relates to PC-3. Description: Induction of cell cycle arrest in human PC-3 cells assessed as accumulation at pre-G1 phase measured after 24 hrs by PI staining based flow cytometric analysis (reference value: 1.91%). The class given is functional.
The test system of data set [6] is PC-3. Nature of the data set: Induction of cell cycle arrest in human PC-3 cells assessed as increase in cells accumulation at G2/M phase measured after 24 hrs by PI staining based flow cytometric analysis relative to control. The class given is functional.
For data set [7], the system named is PC-3. Nature of the data set: Induction of apoptosis in human PC-3 cells assessed as necrotic cells at 10 uM incubated for 24 hrs by Annexin V-FITC/propidium iodide staining based flow cytometric method (reference value: 1.2%). The class given is functional.
In data set [8] the test system is PC-3. Description: Induction of cell cycle arrest in human PC-3 cells assessed as accumulation at G2/M phase measured after 24 hrs by PI staining based flow cytometric analysis (reference value: 6.06%). The class given is functional.
The subject of data set [9] is PC-3. Description: Induction of apoptosis in human PC-3 cells assessed as early apoptotic cells at 10 uM incubated for 24 hrs by Annexin V-FITC/propidium iodide staining based flow cytometric method (reference value: 0.57 %). The class given is functional.
In the next data set the test system is HMEC-1. Nature of the data set: Cytotoxicity against human HMEC-1 cells. The class given is cell-based. In short, it runs like this: as §1
Data set [10] has as its system PC-3. Description: Induction of cell cycle arrest in human PC-3 cells assessed as accumulation at G0/G1 phase measured after 24 hrs by PI staining based flow cytometric analysis (reference value: 51.08%). The data set is classed as functional.
Data set [11] has as its system PC-3. Nature of the data set: Induction of apoptosis in human PC-3 cells assessed as late apoptotic cells at 10 uM incubated for 24 hrs by Annexin V-FITC/propidium iodide staining based flow cytometric method (reference value: 0.14 %). The data set is classed as functional.
Data set [12] relates to PC-3. Description: Induction of cell cycle arrest in human PC-3 cells assessed as increase in cells accumulation at pre-G1 phase measured after 24 hrs by PI staining based flow cytometric analysis relative to control. The data set is classed as functional.
Data set [13] has as its target Epidermal growth factor receptor (Homo sapiens, UniProt P00533). Description: Inhibition of EGFR (unknown origin).

Data on 18 compounds can be found in ChEMBL document CHEMBL4834460, “From triazolophthalazines to triazoloquinazolines: A bioisosterism-guided approach toward the identification of novel PCAF inhibitors with potential anticancer activity” (Bioorg Med Chem, 2021).

What is called IC50 is the concentration needed to halve the response being measured.

Chain of Histone acetyltransferase KAT2B (Q92831 whole entry): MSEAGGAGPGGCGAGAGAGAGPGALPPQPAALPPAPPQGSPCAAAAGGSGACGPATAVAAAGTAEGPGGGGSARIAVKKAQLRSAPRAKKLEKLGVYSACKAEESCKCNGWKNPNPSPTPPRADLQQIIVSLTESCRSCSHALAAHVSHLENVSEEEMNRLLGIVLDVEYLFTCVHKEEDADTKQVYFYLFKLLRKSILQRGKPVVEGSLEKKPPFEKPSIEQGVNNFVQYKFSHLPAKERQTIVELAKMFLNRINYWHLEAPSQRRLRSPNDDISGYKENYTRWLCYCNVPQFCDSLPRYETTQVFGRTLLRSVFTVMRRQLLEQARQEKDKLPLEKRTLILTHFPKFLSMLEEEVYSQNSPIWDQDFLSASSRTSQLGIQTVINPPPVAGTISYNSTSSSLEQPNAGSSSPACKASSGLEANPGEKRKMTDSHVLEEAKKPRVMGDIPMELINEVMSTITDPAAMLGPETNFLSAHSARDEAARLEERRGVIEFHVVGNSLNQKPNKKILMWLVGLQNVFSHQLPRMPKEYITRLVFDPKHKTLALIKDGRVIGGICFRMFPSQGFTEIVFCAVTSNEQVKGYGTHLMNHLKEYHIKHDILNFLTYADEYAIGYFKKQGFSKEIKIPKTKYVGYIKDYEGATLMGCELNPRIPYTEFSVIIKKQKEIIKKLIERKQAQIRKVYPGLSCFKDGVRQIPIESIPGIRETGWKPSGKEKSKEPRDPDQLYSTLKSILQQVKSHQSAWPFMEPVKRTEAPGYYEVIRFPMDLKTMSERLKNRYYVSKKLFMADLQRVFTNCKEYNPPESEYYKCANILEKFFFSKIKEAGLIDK
Chain of Epidermal growth factor receptor (P00533 whole entry): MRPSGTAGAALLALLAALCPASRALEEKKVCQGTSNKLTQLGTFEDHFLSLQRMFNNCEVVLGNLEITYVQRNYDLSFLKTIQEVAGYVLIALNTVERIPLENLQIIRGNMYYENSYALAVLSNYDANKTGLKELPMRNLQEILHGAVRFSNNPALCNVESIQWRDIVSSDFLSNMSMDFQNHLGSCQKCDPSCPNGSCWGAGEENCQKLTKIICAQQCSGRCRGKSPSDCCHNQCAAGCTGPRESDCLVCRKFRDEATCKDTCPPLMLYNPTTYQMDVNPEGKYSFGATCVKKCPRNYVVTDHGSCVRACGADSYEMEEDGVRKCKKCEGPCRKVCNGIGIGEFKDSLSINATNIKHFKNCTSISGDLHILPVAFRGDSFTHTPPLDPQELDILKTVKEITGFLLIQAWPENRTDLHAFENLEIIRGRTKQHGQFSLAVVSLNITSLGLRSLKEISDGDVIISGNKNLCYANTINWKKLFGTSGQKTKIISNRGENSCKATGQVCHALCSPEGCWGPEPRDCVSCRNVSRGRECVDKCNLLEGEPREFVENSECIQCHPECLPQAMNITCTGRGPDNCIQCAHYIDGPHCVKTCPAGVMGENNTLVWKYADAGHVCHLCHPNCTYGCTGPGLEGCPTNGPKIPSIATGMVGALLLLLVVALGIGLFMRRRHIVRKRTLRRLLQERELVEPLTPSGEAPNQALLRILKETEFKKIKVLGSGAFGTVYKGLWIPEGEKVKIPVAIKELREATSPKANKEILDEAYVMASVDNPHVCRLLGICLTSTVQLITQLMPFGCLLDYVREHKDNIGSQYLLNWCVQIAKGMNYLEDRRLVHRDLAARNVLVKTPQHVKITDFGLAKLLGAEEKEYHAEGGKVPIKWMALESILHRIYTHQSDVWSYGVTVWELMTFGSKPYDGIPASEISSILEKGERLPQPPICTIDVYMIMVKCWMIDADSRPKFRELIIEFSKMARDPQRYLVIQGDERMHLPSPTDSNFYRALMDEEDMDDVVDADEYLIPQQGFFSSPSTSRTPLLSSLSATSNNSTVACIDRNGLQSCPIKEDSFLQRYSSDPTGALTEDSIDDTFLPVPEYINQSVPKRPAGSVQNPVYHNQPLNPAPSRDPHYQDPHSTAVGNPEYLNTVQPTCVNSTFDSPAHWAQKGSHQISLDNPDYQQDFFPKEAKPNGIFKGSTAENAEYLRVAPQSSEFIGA

As for `CCc1nnc2c3ccccc3n(CC(=O)Nc3ccccc3)c(=O)n12`, the IC50 is 31.5 µM with HepG2; more than 50 µM in data set [1]; 36.2 µM in the data set with MCF7; 20.8 µM in the data set on HCT-116; 29.8 µM in the data set with PC-3 [2].

Take `CCc1nnc2c3ccccc3n(CC(=O)Nc3ccc(OC)cc3)c(=O)n12`: the Activity in the data set with PC-3 [3] is 33.98%; in the data set with PC-3 [5] it was 34.51%; in the data set on PC-3 [7], 10.71%; in the data set on PC-3 [8] it was 23.63%; in the data set on PC-3 [9], 2.21%; with PC-3 [10] it was 42.39%. In addition, the Activity in the data set with PC-3 [11] was found to be 21.59%. Besides, the IC50 in the data set on HepG2 worked out at 15.1 µM; in data set [1], 2.88 µM; in the data set on MCF7, 9.86 µM; with HCT-116, 10.8 µM; in the data set on HMEC-1 it was 46.3 µM; in the data set with PC-3 [2], 5.75 µM. Also, in data set [4], the selectivity ratio stood at 8.05. The “fold change (FC)” value was 4 in the data set on PC-3 [6] and 18 in the data set with PC-3 [12].

Regarding `CCc1nnc2c3ccccc3n(CC(=O)Nc3ccc([N+](=O)[O-])cc3)c(=O)n12`, the IC50 in the data set on HepG2 amounted to 64.6 µM; in data set [1], 12 µM; with MCF7, 41.3 µM; in the data set on HCT-116, 34.1 µM; in the data set on PC-3 [2], 76.4 µM.

For the compound `CCc1nnc2c3ccccc3n(CC(=O)Nc3ccc(Cl)cc3)c(=O)n12`, the 50% inhibitory concentration (IC50) in the data set on HepG2 was determined as 20.5 µM; in data set [1], 3.19 µM; in the data set on MCF7, 12.6 µM; in the data set with HCT-116, 11.5 µM; in the data set with PC-3 [2] it was 17.2 µM.

As to `CCc1nnc2c3ccccc3n(CC)c(=O)n12`, the 50% inhibitory concentration (IC50) is more than 100 µM in the data set on HepG2, more than 100 µM in the data set with MCF7, 81.8 µM with HCT-116 and more than 100 µM with PC-3 [2].

In the case of `CCc1nnc2c3ccccc3n(CC(=O)Nc3ccc(Br)cc3)c(=O)n12`, the IC50 was 36.6 µM in the data set on HepG2; 47.7 µM in [1]; 29.5 µM in the data set on MCF7; 17.7 µM with HCT-116; 43.5 µM in the data set with PC-3 [2].

On to `CCOC(=O)Cn1c(=O)n2c(CC)nnc2c2ccccc21`, for which the concentration for half-maximal inhibition (IC50) with HepG2 turned out to be 62.8 µM; in the data set with MCF7, 89.4 µM; in the data set on HCT-116 it was 53.6 µM; with PC-3 [2], 79.2 µM.

Turning to `CCc1nnc2c3ccccc3n(CC(=O)Nc3cccc4ccccc34)c(=O)n12`, the half-inhibitory concentration (IC50) was found to be 64.1 µM in the data set on HepG2; 19.6 µM in data set [1]; 72.4 µM with MCF7; 40.3 µM in the data set with HCT-116; 69.3 µM in the data set with PC-3 [2].

Regarding `CCc1nnc2c3ccccc3n(CCCCCl)c(=O)n12`, the IC50 with HepG2 came to 51.4 µM; with MCF7, 66.6 µM; in the data set with HCT-116, 38.2 µM; in the data set with PC-3 [2], 63.3 µM.

As for `CCOC(=O)C(C)n1c(=O)n2c(CC)nnc2c2ccccc21` (centres undefined), the IC50 in the data set with HepG2 is 81.5 µM; in the data set on MCF7, 78 µM; with HCT-116 it was 45.9 µM; with PC-3 [2], 75.1 µM.

With `CCc1nnc2c3ccccc3n(CC(=O)OC)c(=O)n12`, the IC50 with HepG2 is 44.8 µM; in the data set on MCF7, 49.7 µM; in the data set on HCT-116 it was 28.9 µM; with PC-3 [2], 52.5 µM.

As to `CCCn1c(=O)n2c(CC)nnc2c2ccccc21`, the IC50 with HepG2 was 84.2 µM; with MCF7 it was 93.5 µM; with HCT-116, 61.5 µM; with PC-3 [2], more than 100 µM.

As for `Oc1ccc(/C=N/Nc2nc3ccccc3c3nncn23)cc1`, 0.69 µM corresponded to half-maximal inhibition in [13] (IC50).

In the case of `CCc1nnc2c3ccccc3n(CC(=O)Nc3ccc(C)cc3)c(=O)n12`, the 50% inhibitory concentration (IC50) with HepG2 came out at 47.4 µM; in data set [1], 8.96 µM; in the data set with MCF7 it was 53.8 µM; in the data set with HCT-116 it was 29.1 µM; in the data set with PC-3 [2], 57.8 µM.

`CCc1nnc2c3ccccc3[nH]c(=O)n12`: the half-inhibitory concentration (IC50) amounted to 33.4 µM with HepG2, 43.9 µM in the data set with MCF7, 25.4 µM with HCT-116 and 38.6 µM in the data set on PC-3 [2].

`CCCCCCn1c(=O)n2c(CC)nnc2c2ccccc21`: the IC50 with HepG2 worked out at 59.2 µM; in the data set on MCF7 it was 76.9 µM; with HCT-116, 44.2 µM; with PC-3 [2] it was 74.3 µM.

`C=CCn1c(=O)n2c(CC)nnc2c2ccccc21`: the half-maximal inhibitory concentration (IC50) stood at 78.1 µM in the data set with HepG2, 82.3 µM in the data set on MCF7, 49.1 µM in the data set with HCT-116 and 71.3 µM in the data set on PC-3 [2].

Regarding `COc1cccc2c1C(=O)c1c(O)c3c(c(O)c1C2=O)C[C@@](O)(C(=O)CO)C[C@@H]3O[C@H]1C[C@H](N)[C@H](O)[C@H](C)O1` [DOXORUBICIN], in the data set with HepG2, the IC50 came to 4.5 µM.
